STAT3 inh: reduces IL-6 driven STAT3 reporter signal | 190,000 tested, 0.89% active | AID 862 | inhibition, % at 5.5 µM | U3A cells, IL-6 STAT3-luciferase reporter, luminescence; host cell line lacks STAT1;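 active means inhibition above the mean inhibition across all screened compounds plus 3 SD, cut at about 44% in these data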;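 further: 0% = DMSO only wells and 100% = 100 µM nifuroxazide control wells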
APP 5'UTR act: APP 5'UTR luciferase reporter activation; SH-SY5Y APP 5'UTR luciferase reporter, luminescence; zero percent = DMSO vehicle wells; activation, % at 2 µM; 190,000 tested, 1% active; AID 1276;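 active means activation above a set limit, based on mean plus 3 SD of controls, cut at about 140% in these data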
NF-kB neuron act: compounds increasing NF-kB expression in human neuronal cells; NF-kB reporter expression; stronger effect = higher value; fold change at 12.5 µM; 190,000 tested, 1.6% active; AID 1239; in the data active means fold change above about 3.3
STAT1 blocker: inhibitors of IFN-gamma induced STAT1 signaling | NIH 3T3 STAT1-luciferase reporter, luminescence | 200,000 tested, 0.35% active | inhibition, % at 5.5 µM;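 active means inhibition above a set limit, the mean inhibition across all tested compounds plus 3 SD, cut at about 34% in these data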;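 further: 0% = IFN-gamma with DMSO and 100% = IFN-gamma with 300 µM nifuroxazide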
STAT1 activator: STAT1 signaling activation | NIH 3T3 STAT1-luciferase reporter, IFN-gamma, luminescence; 100% = IFN-gamma alone, no compound | activation (% of control), % at 5.5 µM | 200,000 tested, 2.6% active | AID 932;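 active means activation above the screen-wide mean activation plus 3 SD, cut at about 130% in these data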;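 further: raw ratio to IFN-gamma control signal so 100% means no change and 0% no light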
STAT3 act: activators of IL-6 induced STAT3 signaling | U3A cells, IL-6 STAT3-luciferase reporter, luminescence; 100% = signal with IL-6 EC80 alone | activation (% of control), % at 5.6 µM | 190,000 tested, 0.91% active | AID 871;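 active means activation above the screen-wide mean of compound activation plus 3 SD, cut at about 130% in these data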;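 further: 0% = background luminescence of wells with medium and substrate only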
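System – human U3A cells carrying STAT3-luciferase construct · Probe or stimulus – Interleukin-6, 33 ng/mL · Schedule – compound 1 h, then IL-6 6 h at 37 °C · Signal – luminescence from STAT3-driven luciferase reporter · Evaluation – percent of IL-6-only median luminescence · Benchmarks – IL-6-only high control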
Active calls of the source: *; / = not tested or not shown. An excerpt weighted towards active compounds, which were near 5.1% of everything screened.

SMILES	STAT3 inh	APP 5'UTR act	NF-kB neuron act	STAT1 blocker	STAT1 activator	STAT3 act
COc1ccccc1-c1cc(-c2cc(Cl)ccc2O)n[nH]1	-15	24	1.3	0	100	117
CCOC(=O)c1sc2nc3n(c(=O)c2c1C)CCC3	16	18	0.92	-10	109	87
Cc1cccc(-n2ncc3c(N4CCC(C)CC4)ncnc32)c1	34	58	4.3*	-47	143*	78
COc1ccc(NC2=Nc3cccc4cccc2c34)cc1OC	30	-11	1.1	-6	106	79
C/C(N)=C(/C#N)C(=O)CSc1nnc(-c2ccc(OC(F)F)cc2)o1	-18	113	4.8*	-52	148*	117
O=C(C1CCN(S(=O)(=O)N2CCCCC2)CC1)N1CCCCC1	3	-4	1.1	8	92	101
COc1cc([N+](=O)[O-])ccc1NC(=O)CSc1nc2ccccc2n1-c1ccccc1	-24	13	4.2*	4	96	118
CCOc1ccc2nc(SCC(=O)c3cccs3)sc2c1	-13	82	4.4*	-33	131*	113
O=C(Oc1ccc(-c2ccccc2)cc1)N1CCCCC1	3	5	7*	-33	130*	98
Cc1cc(/C=C2\NC(=O)N(Cc3ccc(Cl)cc3)C2=O)c(C)n1C	-50	4	1.2	6	94	139*
O=C(COc1ccccc1)n1nc(-c2ccc(Cl)cc2)nc1NCc1ccco1	-13	54	1.8	-47	143*	111
Cn1c(N)c(C(=O)COC(=O)COc2ccccc2C#N)c(=O)n(C)c1=O	-6	2	1.4	-1	99	106
Cc1ccn2cc(-c3cccc(NC(=O)C(C)C)c3)nc2c1	20	41	2.3	-36	132*	88
CCOc1ccc(C(=O)CSc2nnc3ccccn23)cc1	-5	131	4.1*	-45	141*	107
Cc1nc(-c2ccccc2)nc(Cl)c1Cl	2	8	1.1	9	91	100
NS(=O)(=O)c1ccc(N/N=C/c2ccc3c(c2)OCO3)c([N+](=O)[O-])c1	8	9	1.3	-17	115	100
O=C(Nc1cccc([N+](=O)[O-])c1)C(=O)N1CCCCC1	-10	69	2.4	-38	132*	114
Cc1ccc(NC(=S)c2nc3ccccc3[nH]2)cc1	37	193*	4.5*	-21	119	78
CC1=C/C(=N\Nc2ccccc2[N+](=O)[O-])CC(C)(C)C1	-8	10	1.5	-1	101	107
N#Cc1ccccc1S(=O)c1ccccc1C(=O)Nc1ccccc1 (configuration not stated)	9	-9	1.1	-1	101	99
CCn1c(C)nc2cc(C(=O)NNC(=S)NC(=O)c3ccccc3)ccc21	0	9	0.8	-5	104	102
CS(=O)(=O)NN1C(=O)c2ccccc2NC1c1cccs1 (configuration not stated)	5	-3	0.99	-10	107	100
COc1ccc2[nH]c3c(=O)n4c(nc3c2c1)SCC4	24	6	1.4	7	93	82
Cc1ccc(SCCC(=O)Nc2ccc(Br)c(C)c2)cc1	6	18	1.1	17	84	93
CC(=O)Nc1ccc(OC(=O)c2ccc(Br)c([N+](=O)[O-])c2)cc1	0	-27	0.91	13	86	102
SMILES	STAT3 inh	APP 5'UTR act	NF-kB neuron act	STAT1 blocker	STAT1 activator	STAT3 act
O=c1[nH]c2ccc(Cl)cc2c(O)c1-c1ccccc1	83*	-5	0.6	45*	67	29
O=C(CSc1cccc2cccnc12)N1CCCC1	5	-28	5*	2	97	101
CC(C)(C)C(=O)c1sc(Nc2ccccc2)nc1N	-9	64	3.8*	-54	150*	110
CN(C)N1C(=O)CC(NNC(=O)c2ccncc2)C1=O (configuration not stated)	-4	-22	0.97	-8	107	106
CCCCOC(=O)Nc1ccc(C(=O)OC)cc1	9	59	1.9	-27	125	94
O=c1[nH]cc(C(F)(F)F)cc1NS(=O)(=O)c1ccccc1[N+](=O)[O-]	7	19	1.1	4	98	98
O=C(c1ccccc1)N1CCc2ccccc21	7	-6	1	6	95	95
CC(C)c1ccc(C2=C(O)c3ccccc3C(=O)C2=O)cc1	21	5	1.6	-7	106	85
CC(=O)c1c(C)nc2cc(Cl)ccc2c1N	7	11	1	-18	116	96
C/C(=N/NC(=O)CNC(=O)COc1ccccc1)c1ccco1	-4	32	0.99	1	99	106
CSc1ccc(/C=C/c2ccc3cccc(O)c3n2)cc1	15	173*	6.2*	-7	106	89
CCCCn1c(N)c(N(CCC(C)C)C(=O)COC(=O)c2ccco2)c(=O)[nH]c1=O	4	3	1	3	98	101
CC(=O)Nc1cccc(NC(=O)c2oc3ccccc3c2C)c1	2	68	2.3	-44	142*	104
Cc1ccc2nc(NC(=O)c3ccccn3)sc2c1	98*	-22	1.2	89*	19	15
Cc1ccc(NC(=O)C2Cc3ccccc3C(=O)O2)cc1 (configuration not stated)	13	52	1.7	-39	135*	92
COc1ccc(-c2cc(-c3ccccc3O)[nH]n2)cc1OC	8	194*	6.8*	-9	109	98
Cc1ccc(NC(=O)c2cccs2)cc1	1	75	2.9	-34	131*	101
CCN1C(=O)/C(=C\C=C2/C=CC=CN2CC)SC1=S	-18	48	2.2	-38	134*	118
Cn1c(O)c(N=NC(=O)c2ccco2)c2ccccc21	20	176*	2.5	-24	121	86
CSc1nc(-c2ccccc2)cn1-c1ccc(NC(C)=O)cc1	-11	35	2.4	-20	120	114
CCOC(=O)C1=NN(C(C)=O)C2(CC(=O)N(c3ccc(C)c(C)c3)C2=O)C1 (configuration not stated)	2	6	1.2	0	100	99
CCc1ccc(NC(=O)c2cc(-c3cccs3)on2)cc1	12	39	2.3	-42	136*	97
COc1ccccc1C1=NC(c2ccc(C)cc2)N=C1C (configuration not stated)	-5	38	2.1	-38	135*	107
CC1=CC(=O)c2ccccc2C1=O	-18	22	0.87	-7	106	118
Cc1onc(C(=O)NCc2ccccn2)c1[N+](=O)[O-]	3	2	1.1	0	99	100
O=S(=O)(c1ccc2c(c1)OCCO2)N1CCN(c2ncnc3sccc23)CC1	61*	1	0.78	38*	65	51
COc1ccc(S(=O)(=O)N(C)C)cc1NC(=O)Cc1c[nH]c2ccccc12	-40	29	1.1	14	88	133*

Bioassay records from PubChem BioAssay.
